Measurements as given in ChEMBL document CHEMBL4041542, “Synthesis and biological characterisation of ester and amide derivatives of fusidic acid as antiplasmodial agents” (Bioorg Med Chem Lett, 2017).

Experiments:
[1] = test system: Plasmodium falciparum; assay: Potency index, ratio of fusidic acid IC50 to compound IC50 for chloroquine-sensitive Plasmodium falciparum NF54; type: functional
Outline: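 Chloroquine-sensitive P. falciparum NF54 was tested with the lactate dehydrogenase assay, using chloroquine and artesunate as reference drugs. The index is fusidic acid's IC50 divided by the compound's IC50, both against NF54.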

[2] = Selectivity index, ratio of IC50 for CHO cells to IC50 for chloroquine-sensitive Plasmodium falciparum NF54; type: toxicity; details: hamster, read-out: Ratio IC50
Outline: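 IC50 against Chinese hamster ovary cells (cytotoxicity) was divided by IC50 against P. falciparum NF54. NF54 IC50 came from the lactate dehydrogenase assay, with chloroquine and artesunate as references.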

[3] = test system: Plasmodium falciparum; assay: Antiplasmodial activity against chloroquine-resistant Plasmodium falciparum K1 by [3H]hypoxanthine incorporation assay; type: functional
Outline: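 Multidrug-resistant K1 strain of P. falciparum tested in vitro with a modified [3H]hypoxanthine incorporation assay. IC50 determined. Chloroquine and artesunate served as reference drugs in every experiment.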

[4] = test system: Plasmodium falciparum; assay: Antiplasmodial activity against chloroquine-sensitive Plasmodium falciparum NF54 by LDH assay; type: functional
Outline: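 In vitro test on the chloroquine-sensitive NF54 strain of P. falciparum, read out by the lactate dehydrogenase assay. Reported as IC50. Chloroquine and artesunate were included as reference drugs in all experiments.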

[5] = test system: Plasmodium falciparum; assay: Potency index, ratio of fusidic acid IC50 to compound IC50 for chloroquine-resistant Plasmodium falciparum K1; type: functional
[6] = test system: CHO; assay: Cytotoxicity against CHO cells; type: cell-based; details: Cricetulus griseus
[7] = Stability of the compound assessed as Plasmodium falciparum NF54 esterase-mediated fusidic acid release at 0.5 uM up to 48 hrs by LC-MS/MS analysis; type: ADME; details: plasmodium falciparum nf54, isolated protein

SMILES | Ratio IC50 [1] | selectivity ratio [2] | IC50 [3] [µM] | IC50 [4] [µM] | Ratio IC50 [5] | IC50 [6] [µM] | Stability [7]
CCCCCCCCCCCCNC(=O)/C(CCC=C(C)C)=C1\[C@@H](OC(C)=O)C[C@@]2(C)[C@H]1C[C@@H](O)[C@H]1[C@@]3(C)CC[C@@H](O)[C@@H](C)[C@@H]3CC[C@@]12C | 4 - 49 | > 122 | 1.5 | 1.2 | 5 - 17 | > 146 | –
CC(=O)O[C@H]1C[C@@]2(C)[C@@H](C[C@@H](O)[C@H]3[C@@]4(C)CC[C@@H](O)[C@@H](C)[C@@H]4CC[C@@]32C)/C1=C(\CCC=C(C)C)C(=O)Oc1ccc(F)cc1 | 20 - 28 | 27 | 1.4 | 2.9 | 12 - 14 | 79.4 | –
CCCCCCCCCCCCCCCCOC(=O)/C(CCC=C(C)C)=C1\[C@@H](OC(C)=O)C[C@@]2(C)[C@H]1C[C@@H](O)[C@H]1[C@@]3(C)CC[C@@H](O)[C@@H](C)[C@@H]3CC[C@@]12C | – | – | > 13.5 | > 100 | – | > 135 | –
CCCCCCCCCCCCCCCCNC(=O)/C(CCC=C(C)C)=C1\[C@@H](OC(C)=O)C[C@@]2(C)[C@H]1C[C@@H](O)[C@H]1[C@@]3(C)CC[C@@H](O)[C@@H](C)[C@@H]3CC[C@@]12C | – | – | > 13.5 | > 100 | – | > 135 | –
CC(=O)O[C@H]1C[C@@]2(C)[C@@H](C[C@@H](O)[C@H]3[C@@]4(C)CC[C@@H](O)[C@@H](C)[C@@H]4CC[C@@]32C)/C1=C(\CCC=C(C)C)C(=O)Oc1ccc(Cl)cc1Cl | 4 - 49 | 28 | 1.7 | 3.5 | 5 - 17 | 99.7 | –
C[C@H]1[C@H](OC(=O)CCC(=O)O)O[C@@H]2O[C@@]3(C)CC[C@H]4[C@H](C)CC[C@@H]1[C@@]24OO3 [ARTESUNATE] | – | – | 0.0026 | 0.0093 | – | – | –
CC(=O)O[C@H]1C[C@@]2(C)[C@@H](C[C@@H](O)[C@H]3[C@@]4(C)CC[C@@H](O)[C@@H](C)[C@@H]4CC[C@@]32C)/C1=C(\CCC=C(C)C)C(=O)Oc1cccc(Cl)c1 | 4 - 49 | 63 | 1.2 | 1.4 | 5 - 17 | 87.7 | –
CCCCOC(=O)/C(CCC=C(C)C)=C1\[C@@H](OC(C)=O)C[C@@]2(C)[C@H]1C[C@@H](O)[C@H]1[C@@]3(C)CC[C@@H](O)[C@@H](C)[C@@H]3CC[C@@]12C | 4 - 49 | 13 | 1.5 | 2.9 | 5 - 17 | 37.4 | –
CC(=O)O[C@H]1C[C@@]2(C)[C@@H](C[C@@H](O)[C@H]3[C@@]4(C)CC[C@@H](O)[C@@H](C)[C@@H]4CC[C@@]32C)/C1=C(\CCC=C(C)C)C(=O)Oc1cc(F)cc(F)c1 | 4 - 49 | 21 | – | 4.7 | 5 - 17 | 96.7 | –
CC(=O)O[C@H]1C[C@@]2(C)[C@@H](C[C@@H](O)[C@H]3[C@@]4(C)CC[C@@H](O)[C@@H](C)[C@@H]4CC[C@@]32C)/C1=C(\CCC=C(C)C)C(=O)Oc1ccc2ccccc2c1 | 4 - 49 | > 48 | 1.7 | 3.2 | 5 - 17 | > 155 | –
CCCCCCCCCCCCCCOC(=O)/C(CCC=C(C)C)=C1\[C@@H](OC(C)=O)C[C@@]2(C)[C@H]1C[C@@H](O)[C@H]1[C@@]3(C)CC[C@@H](O)[C@@H](C)[C@@H]3CC[C@@]12C | – | – | > 14 | > 100 | – | > 140 | –
CC(=O)O[C@H]1C[C@@]2(C)[C@@H](C[C@@H](O)[C@H]3[C@@]4(C)CC[C@@H](O)[C@@H](C)[C@@H]4CC[C@@]32C)/C1=C(\CCC=C(C)C)C(=O)Oc1ccccc1 | 20 - 28 | 41 | 1.4 | 2.4 | 12 - 14 | 99.4 | Stable
CCCCCCCCCCCCCCNC(=O)/C(CCC=C(C)C)=C1\[C@@H](OC(C)=O)C[C@@]2(C)[C@H]1C[C@@H](O)[C@H]1[C@@]3(C)CC[C@@H](O)[C@@H](C)[C@@H]3CC[C@@]12C | 4 - 49 | > 10 | 4 | 13.4 | 5 - 17 | > 140 | –
